# Data published in ChEMBL document CHEMBL2202989, “New adamantane phenylalkylamines with σ-receptor binding affinity and anticancer activity, associated with putative antagonism of neuropathic pain” (J Med Chem, 2012).
# How the values were obtained:
# [1] = test system: PC-3; assay: Growth inhibition of human PC3 cells after 48 hrs by SRB assay; format: functional; conditions: PC-3, 48 h; for CC50: read-out: LC50 (the source's name)
# How it was run: (§1)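 Cells grown in RPMI 1640 with 5% heat-inactivated FCS, 2 mM L-glutamine and antibiotics, 37 °C, 5% CO2. Seeded at 3500–30000 cells/well and left 24 h before dosing. DMSO solutions added at 10-fold dilutions from 100 to 0.01 μM for 48 h. Cells TCA-fixed and SRB-stained, absorbance read at 540 nm; GI50 derived against the time-zero plate.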
# [2] = (§2) Growth inhibition of human NHDF cells after 48 hrs by SRB assay; format: cell-based; conditions: NHDF cells; how it was run: as §1
# [3] = test system: NHDF; assay: as §2; format: cell-based; conditions: nhdf, 48 h; how it was run: as §1
# [4] = test system: HCT-15; assay: Growth inhibition of human HCT15 cells after 48 hrs by SRB assay; format: functional; conditions: HCT-15, 48 h; for CC50: read-out: LC50 (the source's name); how it was run: as §1
# [5] = test system: MCF7; assay: Growth inhibition of human MCF7 cells after 48 hrs by SRB assay; format: functional; conditions: MCF7, 48 h; for CC50: read-out: LC50 (the source's name); how it was run: as §1
# [6] = molecular target: Sigma non-opioid intracellular receptor 1 (Homo sapiens, UniProt Q99720); assay: Displacement of [3H]-(+)-pentazocine from sigma 1 receptor in human Jurkat cell membrane; format: cell membranes
# How it was run: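 Jurkat cell membranes incubated with 8 nM [3H](+)-pentazocine and a range of test concentrations for 2 h at 22 °C in Tris-HCl buffer, pH 7.4. Nonspecific binding defined with 10 μM haloperidol. Run in triplicate.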
# [7] = test system: SK-HEP1; assay: Growth inhibition of human SKHEP1 cells after 48 hrs by SRB assay; format: functional; conditions: SK-HEP1, 48 h; for CC50: read-out: LC50 (the source's name); how it was run: as §1
# [8] = test system: U-251; assay: Growth inhibition of human U251 cells after 48 hrs by SRB assay; format: functional; conditions: U-251, 48 h; for CC50: read-out: LC50 (the source's name); how it was run: as §1
# [9] = Growth inhibition of human MSC cells after 48 hrs by SRB assay; format: cell-based; how it was run: as §1
# [10] = test system: OVCAR-5; assay: Growth inhibition of human OVCAR5 cells after 48 hrs by SRB assay; format: functional; conditions: OVCAR-5, 48 h; for CC50: read-out: LC50 (the source's name); how it was run: as §1
# [11] = test system: BXPC-3; assay: Growth inhibition of human BxPC3 cells after 48 hrs by SRB assay; format: functional; conditions: BXPC-3, 48 h; how it was run: as §1
# [12] = test system: MIA PaCa-2; assay: Growth inhibition of human MIAPaCa2 cells after 48 hrs by SRB assay; format: functional; conditions: MIA PaCa-2, 48 h; for CC50: read-out: LC50 (the source's name); how it was run: as §1
# [13] = Displacement of [3H]1,3-di-otolylguanidine from sigma 2 receptor in rat cerebral cortex membranes; format: cell membranes, Membrane
# How it was run: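 Rat cerebral cortex membranes incubated with 5 nM [3H]DTG plus 300 nM (+)-pentazocine to mask σ1 sites, together with a range of test concentrations, 2 h at 22 °C in Tris-HCl, pH 7.4. Nonspecific binding defined with 10 μM haloperidol.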
# [14] = test system: HUVEC; assay: (§3) Growth inhibition of human HUVEC cells after 48 hrs by SRB assay; format: cell-based; conditions: huvec, 48 h; how it was run: as §1
# [15] = as §3; format: cell-based; conditions: HUVEC cells; how it was run: as §1
# [16] = test system: IGROV-1; assay: Growth inhibition of human IGROV1 cells after 48 hrs by SRB assay; format: functional; conditions: IGROV-1, 48 h; for CC50: read-out: LC50 (the source's name); how it was run: as §1
# [17] = test system: HL-60(TB); assay: Growth inhibition of human HL-60(TB) cells after 48 hrs by SRB assay; format: functional; conditions: HL-60, 48 h; for CC50: read-out: LC50 (the source's name)
# How it was run: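 Cells kept in RPMI 1640 with 5% FCS at 37 °C, 5% CO2, and seeded 24 h before dosing. Compound given from DMSO at 10-fold dilutions, 100 to 0.01 μM, for 48 h. Cells fixed with TCA, stained with SRB, absorbance read at 540 nm. GI50 taken from a time-zero plate.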
# [18] = test system: DU-145; assay: Growth inhibition of human DU145 cells after 48 hrs by SRB assay; format: functional; conditions: DU-145, 48 h; for CC50: read-out: LC50 (the source's name); how it was run: as §1
# [19] = test system: HCT-116; assay: Growth inhibition of human HCT116 cells after 48 hrs by SRB assay; format: functional; conditions: HCT-116, 48 h; how it was run: as §1
# Sigma non-opioid intracellular receptor 1, sequence (Q99720 whole entry): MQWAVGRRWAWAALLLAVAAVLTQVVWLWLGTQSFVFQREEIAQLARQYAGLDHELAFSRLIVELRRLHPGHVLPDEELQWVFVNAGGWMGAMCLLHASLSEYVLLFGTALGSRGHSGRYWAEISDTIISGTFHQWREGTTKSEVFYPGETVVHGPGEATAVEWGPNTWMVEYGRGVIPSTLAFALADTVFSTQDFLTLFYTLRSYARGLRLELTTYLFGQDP
SMILES,GI50 [1] [µM],TGI [1] [µM],CC50 [1] [µM],GI50 at 48 h [2] [µM],LC50 [3] [µM],TGI [3] [µM],GI50 [4] [µM],TGI [4] [µM],CC50 [4] [µM],GI50 [5] [µM],TGI [5] [µM],CC50 [5] [µM],GI50 [7] [µM],TGI [7] [µM],CC50 [7] [µM],GI50 [8] [µM],TGI [8] [µM],CC50 [8] [µM],TGI [9] [µM],GI50 [11] [µM],other results
CN1CCN(CCc2ccc(C(c3ccccc3)C34CC5CC(CC(C5)C3)C4)cc2)CC1 (centres undefined),4.57,9,0.0135,4.18,100,8.07,4.64,8.26,0.1,2.77,5.7,0.0086,3.69,6.36,0.00902,3.37,6.09,0.00881,6.39,5.76,IC50 [6]: 0.0029 µM; GI50 [10]: 17.4 µM; TGI [10]: 29.3 µM; CC50 [10]: 0.0624 µM; LC50 [11]: 0.1 µM; TGI [11]: 19.9 µM; GI50 [12]: 7.5 µM; TGI [12]: 36 µM; CC50 [12]: 0.0762 µM; IC50 [13]: 0.0801 µM; LC50 [14]: 9.6 µM; TGI [14]: 6.46 µM; GI50 at 48 h [15]: 3.32 µM; GI50 [16]: 4.29 µM; TGI [16]: 8.93 µM; CC50 [16]: 0.0136 µM
c1ccc(C(c2ccc(CN3CCNCC3)cc2)C23CC4CC(CC(C4)C2)C3)cc1 (centres undefined),3.89,7.52,0.0692,3.66,9.73,6.69,3.28,5.76,0.00824,2.45,5.51,0.00857,3.51,6.17,0.00884,3.41,5.92,0.00843,3.14,4.3,GI50 [17]: 0.00448 µM; TGI [17]: 0.00759 µM; CC50 [17]: 0.1 µM; GI50 [18]: 4.23 µM; TGI [18]: 17.8 µM; CC50 [18]: 0.0392 µM; LC50 [11]: 0.00951 µM; TGI [11]: 6.9 µM; LC50 [14]: 17.43 µM; TGI [14]: 5.98 µM; GI50 at 48 h [15]: 2.91 µM
CCN1CCN(Cc2ccc(C(c3ccccc3)C34CC5CC(CC(C5)C3)C4)cc2)CC1 (centres undefined),7,7.9,0.0624,6.59,100,66.8,3.36,6.36,0.0094,2.26,5.92,0.00958,5.9,24.3,0.0902,4.33,7.8,0.0685,4.61,4.33,GI50 [10]: 18.1 µM; TGI [10]: 43.8 µM; CC50 [10]: 0.07 µM; GI50 [17]: 0.00433 µM; TGI [17]: 0.00775 µM; CC50 [17]: 0.1 µM; GI50 [18]: 5.73 µM; TGI [18]: 46.1 µM; CC50 [18]: 0.1 µM; LC50 [11]: 0.00935 µM; TGI [11]: 6.84 µM; GI50 [12]: 8.24 µM; TGI [12]: 43.7 µM; CC50 [12]: 0.0886 µM; LC50 [14]: 9.54 µM; TGI [14]: 5.34 µM; GI50 at 48 h [15]: 1.14 µM
c1ccc(C(c2ccc(CN3CCCCC3)cc2)C23CC4CC(CC(C4)C2)C3)cc1 (centres undefined),6.07,26.2,0.0813,23.7,81.19,52.5,8.8,79,0.1,8.89,43,0.0806,7.46,38.4,0.0822,8.6,40.2,0.0758,20.1,15.8,GI50 [10]: 31.1 µM; TGI [10]: 60.8 µM; CC50 [10]: 0.0915 µM; GI50 [17]: 0.00591 µM; TGI [17]: 0.0729 µM; CC50 [17]: 0.1 µM; GI50 [18]: 8.98 µM; TGI [18]: 47.3 µM; CC50 [18]: 0.089 µM; LC50 [11]: 0.0874 µM; TGI [11]: 51.6 µM; GI50 [12]: 7.98 µM; TGI [12]: 43.2 µM; CC50 [12]: 0.0813 µM; LC50 [14]: 72.47 µM; TGI [14]: 21.7 µM; GI50 at 48 h [15]: 5.11 µM
c1ccc(C(c2ccc(CCN3CCCCC3)cc2)C23CC4CC(CC(C4)C2)C3)cc1 (centres undefined),11.6,41.2,0.092,18.6,99.34,59,9.12,43.7,0.082,6.93,42.4,0.0985,8.61,58.2,0.1,24.8,55.8,0.0867,18.3,64.7,GI50 [10]: 37.3 µM; TGI [10]: 67.8 µM; CC50 [10]: 0.0977 µM; LC50 [11]: 0.1 µM; TGI [11]: 100 µM; GI50 [12]: 35.5 µM; TGI [12]: 63.3 µM; CC50 [12]: 0.0911 µM; LC50 [14]: 100 µM; TGI [14]: 9.33 µM; GI50 at 48 h [15]: 5.31 µM; GI50 [16]: 17.7 µM; TGI [16]: 43.7 µM; CC50 [16]: 0.0687 µM
CCN1CCN(CCc2ccc(C(c3ccccc3)C34CC5CC(CC(C5)C3)C4)cc2)CC1 (centres undefined),4.83,9.53,0.0867,7.31,100,83.6,5.64,17.2,0.1,3.9,8.5,0.0971,4.14,7.66,0.1,3.54,6.19,0.00847,2.93,8.35,GI50 [10]: 28.1 µM; TGI [10]: 53.8 µM; CC50 [10]: 0.0685 µM; LC50 [11]: 0.0898 µM; TGI [11]: 45.2 µM; GI50 [12]: 20.9 µM; TGI [12]: 49.2 µM; CC50 [12]: 0.0775 µM; LC50 [14]: 9.62 µM; TGI [14]: 7.36 µM; GI50 at 48 h [15]: 5.1 µM; GI50 [16]: 4.49 µM; TGI [16]: 9.83 µM; CC50 [16]: 0.0968 µM
CCN1CCN(CCCc2ccc(C(c3ccccc3)C34CC5CC(CC(C5)C3)C4)cc2)CC1 (centres undefined),4.79,7.84,0.0109,5.04,100,36.6,4.09,7.64,0.0473,3.05,5.87,0.00861,3.41,6.01,0.00861,4.29,6.69,0.00909,8.69,5.3,GI50 [19]: 3.29 µM; TGI [19]: 5.9 µM; CC50 ([19]; read-out: LC50 (the source's name)): 0.00852 µM; GI50 [18]: 5.33 µM; TGI [18]: 8.5 µM; CC50 [18]: 0.0117 µM; LC50 [11]: 0.1 µM; TGI [11]: 10.6 µM; LC50 [14]: 9.4 µM; TGI [14]: 6.73 µM; GI50 at 48 h [15]: 4.07 µM
CN1CCN(Cc2ccc(C(c3ccccc3)C34CC5CC(CC(C5)C3)C4)cc2)CC1 (centres undefined),3.55,6.25,0.0685,5.12,100,10.4,3.5,6.3,0.0091,2.25,5.29,0.00833,3.35,5.97,0.00859,3.62,6.55,0.00947,4.44,4.83,IC50 [6]: 0.0052 µM; GI50 [10]: 5.31 µM; TGI [10]: 19.7 µM; CC50 [10]: 0.0577 µM; GI50 [17]: 0.00463 µM; TGI [17]: 0.00914 µM; CC50 [17]: 0.1 µM; GI50 [18]: 3.01 µM; TGI [18]: 6.41 µM; CC50 [18]: 0.00908 µM; LC50 [11]: 0.00913 µM; TGI [11]: 6.98 µM; GI50 [12]: 3.61 µM; TGI [12]: 6.34 µM; CC50 [12]: 0.00906 µM; IC50 [13]: 0.11 µM; LC50 [14]: 100 µM; TGI [14]: 7.3 µM; GI50 at 48 h [15]: 4.12 µM
